Values after ≈ are worked out from the molar mass of the structure shown.
What was measured:
Assay type in all cases: functional
Escherichia coli = assay: Antibacterial activity against Escherichia coli ATTC 25922 after 3 to 4 days by serial plate dilution method; conditions: for MIC: Escherichia coli, ATTC 25922
Summary of the method: (§1)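 Serial dilutions in Mueller-Hinton broth in tubes, pH adjusted to 5.0 with phosphate buffer. Inoculated with a standardized bacterial suspension and incubated 16–18 h at 37 °C. MIC is the lowest concentration with no visible growth, tested over 6.25–100 µg/mL. Zones come from an agar well diffusion assay: compounds in DMSO are added to wells in seeded agar, DMSO control, triplicate plates, 37 °C for 3–4 days, inhibition zone diameter in mm.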

Klebsiella pneumoniae = assay: Antibacterial activity against recultured Klebsiella pneumoniae after 3 to 4 days by serial plate dilution method; conditions: for MIC: Klebsiella pneumoniae; summary of the method: as §1
Streptococcus pyogenes = assay: Antibacterial activity against Streptococcus pyogenes after 3 to 4 days by serial plate dilution method; conditions: for MIC: Streptococcus pyogenes; summary of the method: as §1
Candida albicans = assay: Antifungal activity against Candida albicans after 3 to 4 days by serial plate dilution method; conditions: for MIC: Candida albicans
Summary of the method: (§2)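 Sabouraud agar made from peptone, glucose and agar in water, pH 5.7. Fungal spores suspended in normal saline and used to lawn the plates, which were dried 1 h at 37 °C. Wells punched and compounds added in DMSO, with a DMSO solvent control. Triplicate plates held at 37 °C for 3–4 days. Read-out is inhibition zone diameter.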

Aspergillus flavus = assay: Antifungal activity against Aspergillus flavus NCIM 524 after 3 to 4 days by serial plate dilution method; conditions: for MIC: Aspergillus flavus, NCIM 524; summary of the method: as §2
[1] = system: Trichophyton mentagrophytes; assay: Antifungal activity against recultured Trichophyton mentagrophytes after 3 to 4 days by serial plate dilution method; conditions: for MIC: Trichophyton mentagrophytes; summary of the method: as §2
Pseudomonas aeruginosa = assay: Antibacterial activity against Pseudomonas aeruginosa ATCC 27853 after 3 to 4 days by serial plate dilution method; conditions: for MIC: Pseudomonas aeruginosa, ATCC 27853; summary of the method: as §1
Aspergillus fumigatus = assay: Antifungal activity against Aspergillus fumigatus NCIM 902 after 3 to 4 days by serial plate dilution method; conditions: for MIC: Aspergillus fumigatus, NCIM 902; summary of the method: as §2
Staphylococcus aureus = assay: Antibacterial activity against Staphylococcus aureus ATTC 25923 after 3 to 4 days by serial plate dilution method; conditions: for MIC: Staphylococcus aureus, ATTC 25923; summary of the method: as §1
Talaromyces marneffei = assay: Antifungal activity against recultured Penicillium marneffei after 3 to 4 days by serial plate dilution method; conditions: for MIC: Talaromyces marneffei; summary of the method: as §2

Compound | diameter of the inhibition zone (DIZ) (Escherichia coli) | MIC (Escherichia coli) | diameter of the inhibition zone (DIZ) (Klebsiella pneumoniae) | MIC (Klebsiella pneumoniae) | diameter of the inhibition zone (DIZ) (Streptococcus pyogenes) | MIC (Streptococcus pyogenes) | diameter of the inhibition zone (DIZ) (Candida albicans) | MIC (Candida albicans) | diameter of the inhibition zone (DIZ) (Aspergillus flavus) | MIC (Aspergillus flavus) | diameter of the inhibition zone (DIZ) [1] | MIC [1] | diameter of the inhibition zone (DIZ) (Pseudomonas aeruginosa) | MIC (Pseudomonas aeruginosa) | diameter of the inhibition zone (DIZ) (Aspergillus fumigatus) | MIC (Aspergillus fumigatus) | diameter of the inhibition zone (DIZ) (Staphylococcus aureus) | MIC (Staphylococcus aureus) | diameter of the inhibition zone (DIZ) (Talaromyces marneffei) | MIC (Talaromyces marneffei)
COc1ccc2nc(C)cc(-n3cc(CNC4CC4)nn3)c2c1 | 16 mm | 6.25 µg/mL (≈ 20.2 µM) | 18 mm | 6.25 µg/mL (≈ 20.2 µM) | 12 mm | 6.25 µg/mL (≈ 20.2 µM) | 13 mm | 6.25 µg/mL (≈ 20.2 µM) | 14 mm | 6.25 µg/mL (≈ 20.2 µM) | 15 mm | 6.25 µg/mL (≈ 20.2 µM) | 12 mm | 6.25 µg/mL (≈ 20.2 µM) | 18 mm | 6.25 µg/mL (≈ 20.2 µM) | 16 mm | 6.25 µg/mL (≈ 20.2 µM) | 18 mm | 6.25 µg/mL (≈ 20.2 µM)
COc1ccc2nc(C)cc(-n3cc(CNC4CCCC4)nn3)c2c1 | 12 mm | 6.25 µg/mL (≈ 18.5 µM) | 14 mm | 6.25 µg/mL (≈ 18.5 µM) | 12 mm | 6.25 µg/mL (≈ 18.5 µM) | 10 mm | 6.25 µg/mL (≈ 18.5 µM) | 10 mm | 6.25 µg/mL (≈ 18.5 µM) | 10 mm | 6.25 µg/mL (≈ 18.5 µM) | 12 mm | 6.25 µg/mL (≈ 18.5 µM) | 14 mm | 6.25 µg/mL (≈ 18.5 µM) | 12 mm | 6.25 µg/mL (≈ 18.5 µM) | 10 mm | 6.25 µg/mL (≈ 18.5 µM)
